Data on three compounds can be found in ChEMBL document CHEMBL4038329, “Side-Chain Modified Ergosterol and Stigmasterol Derivatives as Liver X Receptor Agonists” (J Med Chem, 2017).

The nature of data set [1]: Agonist activity at LXR in human HepG2 cells assessed as upregulation of FASN mRNA levels at 10 uM after 6 hrs by qPCR analysis. Format: cell-based. Put shortly:
(§1)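 HepG2 cells treated with ligand (10 μM). Total RNA was extracted with TRIZOL; 2 µg was reverse-transcribed (1 h, 42 °C). SREBP1c, FASN and SCD1 transcripts were measured by qPCR. Mean ± SD of three biological samples; ANOVA with Dunnett's test.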
(In general: In qPCR the cycle at which signal appears reflects the starting amount.)

Data set [2] can be described thus: Agonist activity at LXR in human HepG2 cells assessed as upregulation of SREBP1c mRNA levels at 10 uM after 6 hrs by qPCR analysis. It is filed as cell-based. A digest of the protocol:
as §1

Data set [3] in a line: Agonist activity at LXR in human U937 cells assessed as upregulation of SCD1 mRNA levels at 10 uM after 16 hrs by qPCR analysis. It is filed as cell-based.
Data set [4] can be described thus: Agonist activity at LXR in human U937 cells assessed as upregulation of FASN mRNA levels at 10 uM after 16 hrs by qPCR analysis. Format: cell-based.
Data set [5] can be described thus: Agonist activity at LXR in human U937 cells assessed as upregulation of SCD1 mRNA levels at 10 uM after 6 hrs by qPCR analysis relative to control. It is filed as cell-based. Particulars: human, 6 h, 10 µM. A digest of the protocol: (§2)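 U937 cells, 3x10⁶ in 10 ml RPMI with 10% FBS, differentiated with PMA 10 ng/ml for 72 h at 37 °C, then treated with ligand (10 μM) for 6 h. Total RNA was isolated with TRIZOL; 2 µg was reverse-transcribed for 1 h at 42 °C. Transcripts were measured by qPCR. Mean ± SD of three biological samples; ANOVA with Dunnett's test.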

Data set [6] can be described thus: Agonist activity at LXR in human U937 cells assessed as upregulation of SREBP1c mRNA levels at 10 uM after 6 hrs by qPCR analysis. Format: cell-based. Put shortly:
as §2

Data set [7] can be described thus: Agonist activity at LXR in human U937 cells assessed as upregulation of FASN mRNA levels at 10 uM after 6 hrs by qPCR analysis. It is filed as cell-based. A digest of the protocol:
as §2

The species entered for data set [8] is Homo sapiens. The data set can be described thus: Agonist activity at LXR in human U937 cells assessed as upregulation of ABCA1 mRNA levels at 10 uM after 6 hrs by qPCR analysis. Format: cell-based. Put shortly:
as §2

The species entered for data set [9] is Homo sapiens. The data set can be described thus: Agonist activity at LXR in human U937 cells assessed as downregulation of LPS-induced TNFalpha mRNA expression at 10 uM after 6 hrs by qPCR analysis. Format: cell-based. A digest of the protocol:
(§3)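 PMA-differentiated U937 cells (10 ng/ml PMA, 72 h) were given LPS 100 ng/ml together with compound (10 μM) for 6 h. CCL2 and TNFα mRNA were measured by qPCR after TRIZOL RNA extraction and reverse transcription. Three biological samples per group, mean ± SD.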

A short description of data set [10]: Agonist activity at LXR in human HepG2 cells assessed as upregulation of SCD1 mRNA levels at 10 uM after 6 hrs by qPCR analysis. It is filed as cell-based. A digest of the protocol:
as §1

The target of data set [11] is T1, Bile acid receptor (Homo sapiens) (UniProt Q96RI1).
T1 sequence (whole entry): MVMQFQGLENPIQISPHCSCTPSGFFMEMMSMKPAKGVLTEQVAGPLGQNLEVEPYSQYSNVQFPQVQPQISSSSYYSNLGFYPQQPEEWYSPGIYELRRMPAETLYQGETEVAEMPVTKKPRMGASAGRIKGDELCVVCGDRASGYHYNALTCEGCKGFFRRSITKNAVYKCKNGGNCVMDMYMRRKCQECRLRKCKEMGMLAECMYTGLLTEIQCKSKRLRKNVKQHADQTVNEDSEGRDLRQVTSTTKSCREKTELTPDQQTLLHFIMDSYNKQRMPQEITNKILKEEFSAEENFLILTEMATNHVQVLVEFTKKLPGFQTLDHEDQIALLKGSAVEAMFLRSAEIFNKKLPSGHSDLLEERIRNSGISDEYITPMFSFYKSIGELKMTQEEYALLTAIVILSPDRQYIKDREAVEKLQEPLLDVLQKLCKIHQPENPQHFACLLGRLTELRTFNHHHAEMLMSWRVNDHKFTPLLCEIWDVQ
The data set can be described thus: Activation of GAL4 fused human FXR expressed in HEK293 cells at 10 uM by luciferase reporter gene assay. On the technique in general: A reporter such as luciferase makes a cellular process visible.

A further data set has as its system HEK293. Nature of the data set: Activation of GAL4 fused human RXR expressed in HEK293 cells at 10 uM after 24 hrs by luciferase reporter gene assay.
For data set [12], the target named is T2, Peroxisome proliferator-activated receptor gamma (Homo sapiens) (UniProt P37231).
T2 sequence (whole entry): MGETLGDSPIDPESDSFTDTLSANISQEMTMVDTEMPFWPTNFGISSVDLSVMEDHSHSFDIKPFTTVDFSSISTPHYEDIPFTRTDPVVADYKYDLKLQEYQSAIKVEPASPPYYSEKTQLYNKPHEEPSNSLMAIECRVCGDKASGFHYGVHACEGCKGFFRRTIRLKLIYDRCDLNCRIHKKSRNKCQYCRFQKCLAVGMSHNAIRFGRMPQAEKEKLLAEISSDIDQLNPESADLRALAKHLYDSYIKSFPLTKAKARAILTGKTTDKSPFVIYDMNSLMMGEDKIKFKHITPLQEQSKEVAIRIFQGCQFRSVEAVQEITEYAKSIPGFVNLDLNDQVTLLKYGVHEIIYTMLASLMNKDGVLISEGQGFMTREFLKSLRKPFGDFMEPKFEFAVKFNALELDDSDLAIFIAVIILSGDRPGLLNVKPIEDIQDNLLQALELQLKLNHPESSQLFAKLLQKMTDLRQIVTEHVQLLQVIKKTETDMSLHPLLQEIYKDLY
Nature of the data set: Activation of GAL4 fused human PPARgamma expressed in HEK293 cells at 10 uM after 24 hrs by luciferase reporter gene assay.

In data set [13] the target is T3, Oxysterols receptor LXR-beta (Homo sapiens, UniProt P55055).
T3 sequence (P55055 whole entry): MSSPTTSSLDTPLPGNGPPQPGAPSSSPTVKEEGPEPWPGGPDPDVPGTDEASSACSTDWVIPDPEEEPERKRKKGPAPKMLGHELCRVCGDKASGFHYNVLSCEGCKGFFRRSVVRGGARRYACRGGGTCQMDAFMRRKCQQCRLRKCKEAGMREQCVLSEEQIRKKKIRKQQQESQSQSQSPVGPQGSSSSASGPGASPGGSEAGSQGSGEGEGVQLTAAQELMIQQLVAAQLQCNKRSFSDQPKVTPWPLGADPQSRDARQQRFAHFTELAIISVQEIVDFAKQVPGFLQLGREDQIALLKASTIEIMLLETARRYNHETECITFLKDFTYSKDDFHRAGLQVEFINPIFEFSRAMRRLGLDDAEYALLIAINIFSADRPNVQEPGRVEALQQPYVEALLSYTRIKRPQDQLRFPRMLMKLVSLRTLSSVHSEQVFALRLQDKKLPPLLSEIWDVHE
Nature of the data set: Activation of GAL4 fused human LXR beta expressed in HEK293 cells after 24 hrs by luciferase reporter gene assay. Format: cell-based. Put shortly:
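HEK293 cells (4x10⁴/well), grown in DMEM with 10% FBS at 37 °C under 5% CO₂, transiently co-transfected with pMH100X4-TK-luc, Renilla and the Gal4-LXR-α or Gal4-LXR-β plasmid. Dosing began 6 h after transfection and lasted 24 h, at 32, 16, 8, 4, 2 and 1 μM. Dual luciferase read-out. EC50 came from dose-response curves, averaged over three to five independent experiments, ± SD.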

In data set [14] the target is T4, Oxysterols receptor LXR-alpha (Homo sapiens) (UniProt Q13133).
T4 sequence (whole entry): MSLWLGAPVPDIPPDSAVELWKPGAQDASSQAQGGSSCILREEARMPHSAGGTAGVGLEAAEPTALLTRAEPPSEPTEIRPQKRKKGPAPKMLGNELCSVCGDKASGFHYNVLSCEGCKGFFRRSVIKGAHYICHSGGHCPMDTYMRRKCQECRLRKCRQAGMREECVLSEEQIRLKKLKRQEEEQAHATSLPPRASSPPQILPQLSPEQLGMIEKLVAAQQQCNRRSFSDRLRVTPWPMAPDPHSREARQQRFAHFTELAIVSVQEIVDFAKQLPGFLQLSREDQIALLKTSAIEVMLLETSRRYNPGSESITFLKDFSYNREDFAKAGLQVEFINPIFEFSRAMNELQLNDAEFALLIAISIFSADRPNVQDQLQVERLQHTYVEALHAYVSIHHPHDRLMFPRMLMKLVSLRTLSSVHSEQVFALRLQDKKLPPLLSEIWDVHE
The data set can be described thus: Activation of GAL4 fused human LXR alpha expressed in HEK293 cells after 24 hrs by luciferase reporter gene assay relative to 22R-HC. It is filed as cell-based. A digest of the protocol:
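HEK293 cells carrying the Gal4-LXR-α or Gal4-LXR-β chimera plus the pMH100X4-TK-luc and Renilla reporters. Treatment started 6 h post-transfection and ran 24 h. Dual luciferase read-out. Efficacy is given as % of the response to 8 μM 22R-HC, ± SD, from three to five independent experiments.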

The species named for data set [15] is Homo sapiens. The data set can be described thus: Agonist activity at LXR in human U937 cells assessed as downregulation of LPS-induced CCL2 mRNA expression at 10 uM after 6 hrs by qPCR analysis. It is filed as cell-based. Put shortly: as §3
Data set [16] has as its target T5, Nuclear receptor subfamily 1 group I member 2 (Homo sapiens, UniProt O75469).
T5 sequence (O75469 whole entry): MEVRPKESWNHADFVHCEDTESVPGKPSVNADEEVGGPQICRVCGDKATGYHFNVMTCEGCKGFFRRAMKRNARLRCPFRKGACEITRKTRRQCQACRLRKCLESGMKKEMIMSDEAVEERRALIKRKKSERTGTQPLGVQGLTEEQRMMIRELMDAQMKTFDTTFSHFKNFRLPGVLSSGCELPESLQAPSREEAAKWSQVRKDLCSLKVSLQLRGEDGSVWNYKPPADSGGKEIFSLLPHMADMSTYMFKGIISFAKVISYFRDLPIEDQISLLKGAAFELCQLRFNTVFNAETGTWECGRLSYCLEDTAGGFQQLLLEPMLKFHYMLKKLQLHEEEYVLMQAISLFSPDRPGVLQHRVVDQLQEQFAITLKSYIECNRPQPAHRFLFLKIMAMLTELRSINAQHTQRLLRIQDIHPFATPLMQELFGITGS
Nature of the data set: Activation of GAL4 fused human PXR expressed in HEK293 cells at 10 uM by luciferase reporter gene assay. Particulars: hek293, 10 µM.

The source made the active and inactive calls. The rule behind the calls is not given here.

In the case of `CC(C)CC[C@@H](O)[C@@H](C)[C@H]1CC[C@H]2[C@@H]3CC=C4C[C@@H](O)CC[C@]4(C)[C@H]3CC[C@]12C` [22(R)-HYDROXYCHOLESTEROL], the Activity result in data set [1], in [2], in [3], in data set [4], in data set [5] and in data set [6] was “Not Active” in each case. Besides, the Activity result in [7] and in [10] was “Not Active” each time. In addition, the result in the data set filed under Homo sapiens [8] and in the data set listed under Homo sapiens [9] was Active.

Turning to `CC[C@H](C[C@@H](O)[C@@H](C)[C@H]1CC[C@H]2[C@@H]3CC=C4C[C@@H](O)CC[C@]4(C)[C@H]3CC[C@]12C)C(C)C`, the Activity result in data set [1], in [2], in data set [5], in [6], in data set [7] and in [10] was “Not Active” throughout. Besides, the result (in the data set listed under Homo sapiens [8]; in data set [11]) was Active. Also, the outcome (with HEK293; in data set [12]) was inactive.

In the case of `CC(C)[C@@H](C)[C@@H](O)C[C@@H](C)[C@H]1CC[C@H]2C3=CC=C4C[C@@H](O)CC[C@]4(C)[C@H]3CC[C@]12C`, the EC50 entry in data set [13] was “Not Active”. Moreover, in [14], the Efficacy was found to be 159%. Besides, the Activity result in data set [1], in [2], in [5], in data set [6], in [7] and in data set [10] was “Not Active” in each case. The outcome in [16] was Active. The outcome in the data set filed under Homo sapiens [8], in the data set filed under Homo sapiens [15] and in the data set filed under Homo sapiens [9] was Active. Besides, the outcome (in the data set on HEK293; in data set [12]) was inactive.
